Results from different studies.
Lines come from different studies, so protocols differ.
Target: Tyrosine-protein kinase Mer (MERTK, Homo sapiens, UniProt Q12866)
One construct used (Q12866 21-999): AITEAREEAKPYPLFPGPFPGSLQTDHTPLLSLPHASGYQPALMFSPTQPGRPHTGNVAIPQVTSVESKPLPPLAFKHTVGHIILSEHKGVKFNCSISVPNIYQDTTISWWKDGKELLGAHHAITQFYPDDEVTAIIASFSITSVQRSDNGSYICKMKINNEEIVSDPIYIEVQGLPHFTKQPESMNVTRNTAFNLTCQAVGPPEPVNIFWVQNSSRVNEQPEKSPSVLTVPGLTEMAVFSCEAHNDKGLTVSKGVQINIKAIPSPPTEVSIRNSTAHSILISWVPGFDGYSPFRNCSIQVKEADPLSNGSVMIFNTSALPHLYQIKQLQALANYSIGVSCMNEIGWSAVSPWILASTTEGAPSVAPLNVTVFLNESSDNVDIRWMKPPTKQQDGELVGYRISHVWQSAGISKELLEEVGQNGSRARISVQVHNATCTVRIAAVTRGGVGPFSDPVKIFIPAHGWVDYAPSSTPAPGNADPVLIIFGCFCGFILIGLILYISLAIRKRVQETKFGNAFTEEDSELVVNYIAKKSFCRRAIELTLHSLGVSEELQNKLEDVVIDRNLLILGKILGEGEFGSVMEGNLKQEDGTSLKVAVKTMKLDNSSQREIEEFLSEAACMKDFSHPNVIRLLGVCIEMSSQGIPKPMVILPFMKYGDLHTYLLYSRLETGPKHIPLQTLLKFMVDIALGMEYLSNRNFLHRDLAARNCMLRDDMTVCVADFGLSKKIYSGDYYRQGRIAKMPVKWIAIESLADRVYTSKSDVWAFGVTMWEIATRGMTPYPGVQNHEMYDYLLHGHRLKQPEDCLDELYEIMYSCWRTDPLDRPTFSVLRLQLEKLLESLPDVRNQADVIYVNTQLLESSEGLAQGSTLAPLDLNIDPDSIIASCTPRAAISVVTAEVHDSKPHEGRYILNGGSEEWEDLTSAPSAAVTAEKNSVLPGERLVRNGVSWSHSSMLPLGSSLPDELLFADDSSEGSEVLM

Structure (SMILES)	test	setting	endpoint	result
COc1cc(Nc2ncc(F)c(Nc3ccc4c(n3)NC(=O)C(C)(C)O4)n2)cc(OC)c1OC	binding, competition with immobilised ligand	10 µM	inhibition	100%
CC(C)(C)c1cc(C=C(C#N)C#N)cc(Br)c1O	enzyme activity, inhibitor	0.5 µM	remaining activity	97.3%
Nc1ncc(-c2nc(N3CCOCC3)nc(N3CCOCC3)n2)c(C(F)F)n1	binding, competition with immobilised ligand	10 µM	remaining binding	87%
COc1ncccc1-c1cnn2ccc(N3CCN(C(=O)OC(C)C)CC3)nc12	binding, competition with immobilised ligand	1 µM	remaining binding	100%
Cn1cc(-c2cccc(N3CCc4c(sc5c4CC(C)(C)C5)C3=O)c2CO)cc(Nc2ccncn2)c1=O	enzyme activity, inhibitor	1 µM	inhibition	1%
Cn1cncc1[C@@](O)(COc1ccc(C#N)cc1-c1ccc(OC(F)(F)F)cc1)c1ccc(C#N)cc1	cell-free assay, competition with immobilised ligand	1 µM	remaining binding	69%
O=c1[nH]c2ccccc2n1C1CCN(Cc2ccc(-c3[nH]c4cc5ncnc5cc4nc3-c3ccccc3)cc2)CC1	cell-free assay	0.5 µM	remaining signal	96.2%
Cn1cc(-c2cc(F)cc(N3CCn4c(cc5c4CCCC5)C3=O)c2CO)cc(Nc2ccc(N3CCN(C4COC4)CC3)cn2)c1=O	enzyme activity, inhibitor	0.1 µM	inhibition	11%
C#Cc1n[nH]c2c(-c3cn(C(C)c4ccccn4)c(=O)[nH]c3=O)cc(F)cc12 (centres unmarked)	enzyme activity, inhibitor	1 µM	inhibition	99.6%
N#CC1(c2ccccn2)CCN(Cc2cc(C(=O)O)c(=O)n3ccccc23)CC1	cell-free assay, competition with immobilised ligand	1 µM	remaining binding	100%
Cc1nn(C)cc1-c1nc2c(N3CCN(Cc4ccc(Cl)cc4)CC3)c(Cl)cnc2[nH]1	binding, competition with immobilised ligand	1 µM	remaining binding	100%
